# From PubChem BioAssay
# The source made the active and inactive calls.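 Rule for the calls, unless noted: active = NADPH fluorescence slope more negative than the mean of all samples by about 3 SD, 99.7% confidence; inactive = the rest.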
# Experiments:
# [1] = inhibitors of TNFa-induced NFkB p65 translocation, primary screen, imaging, HUVEC, MLSMR starter and 10KST1 sets (AID 438;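 active = inhibition above 20% together with a positive visual image hit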;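 note: compound added about 3h40 before a 20 min TNFalpha stimulation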;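 for inhibition: signal is the nuclear over cytoplasmic p65 intensity ratio per well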); settings: HUVEC TNFa-induced p65 nuclear translocation; cell count: measured here: nuclei count (cytotoxicity indicator), at 2.08 µM; inhibition: at 2 µM, stronger effect = higher value, 0% TNFa-plus-vehicle, 100% no-TNFa wells
# [2] = inhibitors of mutant huntingtin aggregation, primary screen, imaging, exon1htt(103Q)mCFP cells, high-content imaging (AID 483;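 active = visual image review flags a hit and inhibition of aggregation exceeds 20%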;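 note: compound exposure lasted 3 days before fixation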;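 for nuclei count: percent of the per-plate median nuclei count of sample wells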); settings: exon1htt(103Q)mCFP cell line, aggregate imaging, at 2 µM; inhibition of aggregation: stronger effect = higher value; nuclei count: measured here: cell count, toxicity
# [3] = inhibitors of E-selectin induction by TNFa, primary screen, imaging, HUVEC, immunofluorescence, MLSMR starter and 10KST1 sets (AID 487;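 active = visually confirmed hit in the image check and inhibition above 20%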;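 for inhibition: signal is fraction of cell area covered by stained E-selectin grains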;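 for nuclei count: 100% = median nuclei count of all wells on the same plate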); settings: HUVEC TNFalpha-induced E-selectin immunofluorescence imaging, at 2 µM; inhibition: stronger effect = higher value; nuclei count: measured here: cell number, toxicity
# [4] = biological target: Voltage-gated potassium channel subunit beta-2 (Rattus norvegicus) (UniProt P62483); test: KvBeta enzyme negative modulators, primary screen, biochemical, NADPH fluorescence (AID 622;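 active = fluorescence slope higher than the sample average by over 3 SD, cut at about -0.22 in these data, passing the limit was not always enough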;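 note: slope of raw intensity against log time taken from 70 to 1610 s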); settings: recombinant KvBeta, 4-cyanobenzaldehyde reduction, at 10 µM, stronger effect = higher value
# Chain of Voltage-gated potassium channel subunit beta-2 (Rattus norvegicus) (P62483 whole entry, looked up): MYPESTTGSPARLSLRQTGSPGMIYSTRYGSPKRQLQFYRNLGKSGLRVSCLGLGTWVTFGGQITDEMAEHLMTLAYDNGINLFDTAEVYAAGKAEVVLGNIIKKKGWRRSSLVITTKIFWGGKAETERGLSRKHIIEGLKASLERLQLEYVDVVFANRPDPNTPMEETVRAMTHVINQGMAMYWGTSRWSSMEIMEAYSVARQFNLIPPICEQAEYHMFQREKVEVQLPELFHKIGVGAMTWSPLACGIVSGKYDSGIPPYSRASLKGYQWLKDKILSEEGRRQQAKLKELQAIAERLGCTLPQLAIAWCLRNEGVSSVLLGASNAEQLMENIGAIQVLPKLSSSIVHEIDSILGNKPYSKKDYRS
# [5] = biological target: Voltage-gated potassium channel subunit beta-2 (Rattus norvegicus) (UniProt P62483); test: KvBeta positive modulators, primary screen, biochemical, NADPH fluorescence (AID 623); settings: Recombinant KvBeta, NADPH fluorescence decrease slope, 10 min; at 10 µM; stronger effect = lower value;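 note: fluorescence intensity change per second fitted from 20 to 320 s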
# [6] = biological target: Muscarinic acetylcholine receptor M4 (Homo sapiens) (UniProt P08173); test: compounds altering M4/GIRK thallium flux, either direction, primary screen, M4 allosteric agonist project, cell-based, HEK293 M4/GIRK, BTC-AM (AID 625;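 active = fluorescence slope after compound addition differing from the mean of all tested samples at 99.7% confidence, mostly higher but some lower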;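 note: thallium influx through GIRK channels coupled to M4 in HEK293 cells with BTC-AM dye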); settings: at 10 µM, actives lie on both sides
# Chain of Muscarinic acetylcholine receptor M4 (Homo sapiens) (P08173 whole entry, looked up): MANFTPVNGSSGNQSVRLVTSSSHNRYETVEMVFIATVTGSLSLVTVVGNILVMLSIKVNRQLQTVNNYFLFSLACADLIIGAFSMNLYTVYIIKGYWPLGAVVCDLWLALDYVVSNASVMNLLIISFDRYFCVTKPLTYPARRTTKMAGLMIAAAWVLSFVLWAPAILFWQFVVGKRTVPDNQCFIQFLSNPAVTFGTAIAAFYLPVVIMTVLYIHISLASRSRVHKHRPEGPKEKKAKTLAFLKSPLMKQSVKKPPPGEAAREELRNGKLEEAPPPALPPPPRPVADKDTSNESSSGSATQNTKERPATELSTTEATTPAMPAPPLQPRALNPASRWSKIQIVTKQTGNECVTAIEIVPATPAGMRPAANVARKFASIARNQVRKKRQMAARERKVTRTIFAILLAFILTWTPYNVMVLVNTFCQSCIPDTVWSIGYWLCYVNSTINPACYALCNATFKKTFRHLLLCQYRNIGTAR
# Summary of the method: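 Assay system: HEK293 cells with M4 receptor and GIRK channels / Controls: carbachol and DMSO controls / Schedule: 1 h dye loading, 2 min kinetic read / Technique: kinetic fluorescence with BTC-AM dye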
# [7] = inhibitors of Sendai virus-induced IRF3 signaling, primary screen, TLR/RLR signaling modifier project, cell-based, Sendai virus stimulus, luciferase, 10K MLSCN set (AID 602276;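 active = inhibition at or above 50% at 10 µM; inactive = inhibition below 50%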;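 note: firefly luciferase from ISG56 promoter only with Renilla not read in this screen; 0% = Sendai virus plus DMSO and 100% = medium plus DMSO without virus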); settings: HEK293 RL24 IRF3 luciferase reporter, at 10 µM, stronger effect = higher value
# [8] = inhibitors of poly I:C-induced TLR3 signaling, primary screen, cell-based, poly I:C stimulus, luciferase, 10K MLSCN set (AID 602277;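 active = inhibition of the reporter signal at or above 50%; inactive = inhibition below 50%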); settings: HEK293-TLR3 RL24 IRF3 luciferase reporter, at 10 µM, stronger effect = higher value
Structure (SMILES),cell count [1],inhibition [1],inhibition of aggregation [2],nuclei count [2] [%],inhibition [3],nuclei count [3] [%],fluorescence slope [4],NADPH fluorescence slope [5],fluorescence slope [6],inhibition [7],inhibition [8]
CCCn1cc(SCC(=O)NCc2ccco2)c2ccccc21,679,-25.2% (inactive),-35.4% (inactive),124,20% (inactive),100,-0.521 (inactive),9.7e-06 (inactive),0.00408 (inactive),13% (inactive),5.85% (inactive)
CCCCNC(=O)c1c(C)cc(=O)oc1C,541,-21.8% (inactive),-12.9% (inactive),141,-29% (inactive),106,-0.531 (inactive),-2.1e-05 (inactive),0.0056 (inactive),18.4% (inactive),14% (inactive)
COc1cccc(/C(O)=C2/C(=O)C(=O)N(CCN3CCOCC3)C2c2cccnc2)c1 (stereo not drawn),270,15% (inactive),5.3% (inactive),107,-37.6% (inactive),117,-0.576 (inactive),-1.6e-05 (inactive),0.00687 (inactive),-4.6% (inactive),9.66% (inactive)
CCOc1ccc(C(CC(=O)O)NC(=O)c2ccco2)cc1OC (stereo not drawn),562,1.8% (inactive),-9.7% (inactive),113,22.7% (inactive),106,-0.35 (inactive),-3.7e-05 (inactive),0.00565 (inactive),9.42% (inactive),29.4% (inactive)
COC(=O)c1cc(O)c(OCc2ccccc2)c(O)c1,775,-2.2% (inactive),20.1% (inactive),112,-8.4% (inactive),112,-0.552 (inactive),4.3e-05 (inactive),0.00449 (inactive),-22% (inactive),-58.4% (inactive)
CC1(C)Cc2c(sc3ncnc(N)c23)CO1,545,-14.9% (inactive),5.4% (inactive),114,-122% (inactive),108,-0.384 (inactive),-2.5e-05 (inactive),0.00833 (inactive),15.3% (inactive),16.7% (inactive)
COc1cccc2cc(C(=O)n3ccc(C)n3)c(=O)oc12,297,-8% (inactive),-15.2% (inactive),93.5,10.9% (inactive),88.2,-0.409 (inactive),1.2e-05 (inactive),0.00485 (inactive),13.4% (inactive),12.3% (inactive)
COC(=O)c1ccc2c(=O)n(Cc3ccco3)c(SCC(=O)Nc3ccc(C)c(Cl)c3)nc2c1,445,5% (inactive),10.1% (inactive),115,4.9% (inactive),91,-0.436 (inactive),-2.2e-05 (inactive),0.00926 (inactive),13.7% (inactive),28.2% (inactive)
CCn1ncc(C2=NOC(C(=O)N3CCC(C(N)=O)CC3)C2)c1C (stereo not drawn),846,-7.8% (inactive),-19.8% (inactive),105,-117% (inactive),109,-0.47 (inactive),3.7e-05 (inactive),0.00576 (inactive),-11.4% (inactive),-7.82% (inactive)
COC(=O)c1cc(NS(=O)(=O)c2ccc3c(c2)CCC(=O)N3)cc(C(=O)OC)c1,384,-2.9% (inactive),-24.1% (inactive),108,-255% (inactive),115,-0.464 (inactive),2.6e-05 (inactive),0.00663 (inactive),-11.6% (inactive),79.6% (active)
COc1ccc(NC(=O)Nc2cc(C)ccc2OC)cc1,217,8.3% (inactive),-1.8% (inactive),98.6,-133% (inactive),120,-0.422 (inactive),-0.00041 (inactive),0.00547 (inactive),-39.1% (inactive),-80.2% (inactive)
COCCNC(=O)c1ccc2c(c1)nc(C)n2-c1cccc(F)c1,292,19.4% (inactive),-2% (inactive),99.8,-16.6% (inactive),98.7,-0.572 (inactive),-3.3e-05 (inactive),0.00562 (inactive),15.5% (inactive),17.5% (inactive)
CS(=O)(=O)N1CCc2cc(C(=O)N3CCCCC3)ccc21,493,6.1% (inactive),0.6% (inactive),100,-8.3% (inactive),83.3,-0.494 (inactive),5.6e-05 (inactive),0.00629 (inactive),17.7% (inactive),18.6% (inactive)
